Laboratory results taken from publication PMC3205922 (Biochemistry, 2011).
Where two headings read alike, the source gives them in different places. Non-standard residues stand in square brackets, D forms with d. No end group written: not given here. pT = C[C@@H](OP(=O)(O)O)[C@H](N)C(=O)O

Assays:
[1] = molecular target: T1, LRRK2 mutant t-G2019S (aa 970–2527) (Homo sapiens, UniProt Q5S007, G2019S); format: biochemical; conditions: for KA (ATP): t-G2019S
[2] = molecular target: T2, truncated wild-type LRRK2 (aa 970–2527) (Homo sapiens, UniProt Q5S007); format: biochemical; conditions: for KA (ATP): t-WT
T2 sequence (Q5S007 970-2527): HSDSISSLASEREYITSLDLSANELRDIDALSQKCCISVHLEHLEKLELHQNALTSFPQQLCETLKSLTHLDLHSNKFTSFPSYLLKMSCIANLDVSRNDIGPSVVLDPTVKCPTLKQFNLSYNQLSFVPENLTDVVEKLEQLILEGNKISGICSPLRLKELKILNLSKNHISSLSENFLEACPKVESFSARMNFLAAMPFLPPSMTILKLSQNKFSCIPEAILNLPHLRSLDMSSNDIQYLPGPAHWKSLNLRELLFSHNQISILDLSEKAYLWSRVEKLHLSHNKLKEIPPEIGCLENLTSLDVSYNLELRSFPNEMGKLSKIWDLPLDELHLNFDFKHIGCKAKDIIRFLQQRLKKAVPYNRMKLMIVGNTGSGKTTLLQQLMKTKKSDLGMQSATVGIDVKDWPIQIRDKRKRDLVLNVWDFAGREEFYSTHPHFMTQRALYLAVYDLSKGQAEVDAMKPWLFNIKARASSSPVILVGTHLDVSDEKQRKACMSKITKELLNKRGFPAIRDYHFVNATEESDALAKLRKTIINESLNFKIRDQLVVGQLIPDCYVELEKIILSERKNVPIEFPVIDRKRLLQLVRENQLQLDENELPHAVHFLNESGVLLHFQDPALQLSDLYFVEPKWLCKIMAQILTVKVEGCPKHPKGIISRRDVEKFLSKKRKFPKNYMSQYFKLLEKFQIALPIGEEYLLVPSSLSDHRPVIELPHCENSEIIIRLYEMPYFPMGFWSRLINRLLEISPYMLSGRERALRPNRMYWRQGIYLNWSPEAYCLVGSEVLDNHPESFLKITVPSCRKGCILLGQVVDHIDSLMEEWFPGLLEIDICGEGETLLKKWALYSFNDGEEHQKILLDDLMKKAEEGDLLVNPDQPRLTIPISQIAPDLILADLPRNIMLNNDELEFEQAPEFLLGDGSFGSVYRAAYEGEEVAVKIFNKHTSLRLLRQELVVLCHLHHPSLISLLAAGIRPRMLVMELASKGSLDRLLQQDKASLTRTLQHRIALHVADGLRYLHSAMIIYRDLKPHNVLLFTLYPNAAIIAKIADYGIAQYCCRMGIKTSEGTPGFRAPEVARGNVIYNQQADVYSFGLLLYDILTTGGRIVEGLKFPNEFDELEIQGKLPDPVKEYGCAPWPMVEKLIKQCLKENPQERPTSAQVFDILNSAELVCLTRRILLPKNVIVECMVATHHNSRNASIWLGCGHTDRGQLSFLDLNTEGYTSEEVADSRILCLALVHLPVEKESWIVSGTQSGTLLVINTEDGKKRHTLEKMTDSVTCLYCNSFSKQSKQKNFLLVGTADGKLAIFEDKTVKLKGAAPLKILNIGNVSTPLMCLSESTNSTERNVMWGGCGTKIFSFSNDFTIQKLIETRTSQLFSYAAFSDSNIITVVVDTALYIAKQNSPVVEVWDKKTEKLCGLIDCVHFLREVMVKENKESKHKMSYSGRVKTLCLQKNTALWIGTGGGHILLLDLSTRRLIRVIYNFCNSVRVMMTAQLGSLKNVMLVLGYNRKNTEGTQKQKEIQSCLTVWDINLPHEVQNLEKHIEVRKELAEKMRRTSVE

[3] = molecular target: T2, truncated wild-type LRRK2 (aa 970–2527); assay: TR-FRET assay of PLK-peptide phosphorylation; format: biochemical
In short: (§1)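 Baculovirus-expressed truncated LRRK2 (aa 970–2527). ATP varied at several fixed PLK-peptide levels. Started with 4 nM enzyme; duplicate wells, RT, 4 h. Stopped with 10 mM EDTA; 2 nM Eu-anti-phospho-PLK added for 2 h; TR-FRET read. Initial velocities fitted by nonlinear least squares to two-substrate rate equations.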

[4] = molecular target: T1, LRRK2 mutant t-G2019S (aa 970–2527); assay: TR-FRET assay of PLK-peptide phosphorylation, initial velocity and inhibition; format: biochemical
In short: as §1

[5] = system: truncated LRRK2 proteins; assay: Effect of GTP or GDP on kinase activity; format: biochemical, human; conditions: in vitro
[6] = system: t-wt LRRK2 (GTPase activity); assay: Radiometric TLC assay of LRRK2-catalyzed GTP hydrolysis; format: biochemical, human; conditions: pH 7.4, room temperature, Michaelis-Menten fit
In short: (§2)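 Baculovirus-expressed truncated LRRK2 (aa 970–2527), wild-type or G2019S. Run in triplicate, 20 min at room temperature, quenched with 20 mM EDTA. GDP resolved by PEI-cellulose TLC (0.5 M KH2PO4, pH 3.4) and scintillation-counted. Initial velocities versus [GTP] fitted to Michaelis-Menten.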

[7] = system: mutant t-G2019S (GTPase activity); assay: as above; format: biochemical, human
In short: as §2

[8] = molecular target: t-wt LRRK2 (Homo sapiens, UniProt Q5S007); format: biochemical; conditions: t-wt LRRK2 treated with NEM
t-wt LRRK2, sequence (Q5S007 970-2527): as above

[9] = molecular target: Truncated LRRK2 mutant G2019S (aa 970–2527) (human) (UniProt Q5S007); assay: enzyme inhibition kinetics
Truncated LRRK2 mutant G2019S (aa 970–2527) (human), sequence (Q5S007 970-2527 G2019S): as the sequence (Q5S007 970-2527) above, with G1050S counted along it

[10] = molecular target: Truncated wild-type LRRK2 (aa 970–2527) (human, UniProt Q5S007 970-2527); assay: enzyme inhibition kinetics
Truncated wild-type LRRK2 (aa 970–2527), sequence (Q5S007 970-2527): as the sequence (Q5S007 970-2527) above

T1 sequence (Q5S007 970-2527 G2019S): as the sequence (Q5S007 970-2527) above, with G1050S counted along it

## Nc1ncnc2c1ncn2[C@@H]1O[C@H](COP(=O)(O)OP(=O)(O)O)[C@@H](O)[C@H]1O [ADP]
[1]; LRRKtide phosphorylation, variable substrate LRRKtide
  inhibition mechanism: noncompetitive

## Nc1ncnc2c1ncn2[C@@H]1O[C@H](COP(=O)(O)OP(=O)(O)OP(=O)(O)O)[C@@H](O)[C@H]1O [ATP]
[2]; phosphoryl acceptor LRRKtide
  KA (ATP): 69 ± 6.6 µM
[2]; phosphoryl acceptor LRRKtide^S
  KA (ATP): 77 ± 19 µM
[1]; phosphoryl acceptor LRRKtide
  KA (ATP): 101 ± 16 µM
[1]; phosphoryl acceptor LRRKtide^S
  KA (ATP): 161 ± 38 µM
[3]; t-WT, phosphoryl acceptor PLK-peptide
  KA (ATP): 7.1 ± 0.7 µM
[4]; phosphoryl acceptor PLK-peptide
  KA (ATP): 10 ± 3.9 µM

## Nc1nc2c(ncn2[C@@H]2O[C@H](COP(=O)(O)OP(=O)(O)O)[C@@H](O)[C@H]2O)c(=O)[nH]1 [GDP]
[5]
  effect on kinase activity: unable to detect any effect

## Nc1nc2c(ncn2[C@@H]2O[C@H](COP(=O)(O)OP(=O)(O)OP(=O)(O)O)[C@@H](O)[C@H]2O)c(=O)[nH]1 [GTP]
[6]
  KGTP: 0.7 ± 0.1 mM
[6]; triplicate
  kcat (GTP hydrolysis): 0.04 ± 0.004 s⁻¹
[7]; t-G2019S versus t-wt
  decrease of GTPase activity by the mutation: 20%
[7]; t-G2019S, pH 7.4, room temperature, Michaelis-Menten fit
  KGTP: 0.4 ± 0.1 mM
[7]; t-G2019S, pH 7.4, room temperature, Michaelis-Menten fit, triplicate
  kcat (GTP hydrolysis): 0.03 ± 0.002 s⁻¹
[5]
  effect on kinase activity: unable to detect any effect

## CCN1C(=O)C=CC1=O [NEM, N-ethylmaleimide]
[8]
  inhibition of LRRK2, dose-response: complete inhibition at high NEM concentration

## LRRKtide^A (peptide)
[9]
  Ki,e (variable substrate ATP, noncompetitive; LRRKtide^S phosphorylation): 800 µM
  Ki,e (variable substrate ATP, noncompetitive; PLK-peptide phosphorylation): 800 µM
  Ki,ea (variable substrate ATP, noncompetitive; LRRKtide^S phosphorylation): 500 µM
  Ki,ea (variable substrate ATP, noncompetitive; PLK-peptide phosphorylation): 500 µM
  Ki,ea (variable substrate LRRKtide^S, competitive): 500 µM
  Ki,ea (variable substrate PLK-peptide, competitive): 500 µM

## RLGRDKYKTLRQIRQ [LRRKtide]
[2]
  Kb: 87 ± 11 µM
[1]
  Kb: 79 ± 11 µM

## RRRSLLE (Only the motif RRRSLLE is printed; The Ser is the phosphoaccept) [PLK-peptide]
[3]; read-out: KB (phosphoryl acceptor), t-WT, TR-FRET, averaged from two independent experiments
  Kb: 0.43 ± 0.05 µM
[4]; read-out: KB (phosphoryl acceptor), TR-FRET, averaged from two independent experiments
  Kb: 0.5 ± 0.2 µM

## RRRSLLE [PLK-peptide]
[3]; from differences in Km values
  tighter binding relative to LRRKtide: > 200 fold
[3]; t-WT, TR-FRET, interaction factor (eq 3)
  α: 0.5 ± 0.1
[4]; TR-FRET, interaction factor (eq 3)
  α: 0.6 ± 0.3

## RLGRDKYK[pT]LRQIRQ (not fully specified; printed as RLGRDKYK(PO4)TLRQIRQ) [PO4-LRRKtide]
[10]
  binding result: binds
